Fewer inactive variants are shown than the library holds.
B1: tRNA (parent)
chain: GUUCCGUUGGCGUAAUGGUAACGCGUCUCCCUCCUAAGGAGAAGACUGCGGGUUCGAGUCCCGUACGGAACG

Variants of: B1
Assay: yeast fitness relative to wild type (ratio to wild type); higher = fitter; tRNA-Arg(CCU), competitive growth, 37 C, YPD
In short: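 For this measurement, the tRNA-Arg(CCU) gene was varied by chemical synthesis at a 3% per-site mutation rate across 69 sites, and each variant was placed at the native genomic locus in Saccharomyces cerevisiae. The pooled strains went through a 24-hour competition in YPD at 37°C in six parallel replicates, with amplicons from start and end populations read by 100-nucleotide paired-end sequencing. Darwinian fitness relative to wild type followed from the change in each genotype's frequency. Genotypes needed ≥ 100 starting reads, and estimates < 0.5 were set to 0.5.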
C4U C27U U64C showed a yeast fitness of 0.757.
Work on C4U G9A C34U A36G C55G A57U G67A yielded a yeast fitness of at most 0.5.
In the case of C4U C34U A43C A69U, the yeast fitness is reported as 0.557.
In the case of C4U C30U U54A, the yeast fitness is reported as at most 0.5.
With C4U C24G C61U the yeast fitness was 0.555.
In the case of C4U C49A C66U, the yeast fitness is reported as 0.612.
Variant C4U C34A C46U U47A has a yeast fitness of at most 0.5.
With C4U G6A A36C the yeast fitness was at most 0.5.
With C4U C30A U59C A69C the yeast fitness was 0.568.
Work on C4U G12C U54G yielded a yeast fitness of at most 0.5.
Work on C4U G9C C33G U54C yielded a yeast fitness of at most 0.5.
Work on C4U G9C G18A U26G A45C yielded a yeast fitness of at most 0.5.
In the case of C4U C24U C55U, the yeast fitness is reported as at most 0.5.
Work on C4U C30A A45G C55G A65G yielded a yeast fitness of 0.636.
With C4U G9A G39A G44C the yeast fitness was at most 0.5.
Work on C4U G23A G56C A57G G68A yielded a yeast fitness of at most 0.5.
In the case of C4U G23C A36C C55G A57U G67A, the yeast fitness is reported as at most 0.5.
Variant C4U C33A A42G has a yeast fitness of at most 0.5.
In the case of C4U G25A C66U, the yeast fitness is reported as 0.75.
With C4U C60U C62A the yeast fitness was at most 0.5.
C4U C34G A69G showed a yeast fitness of at most 0.5.
C4U C29A G52C U54C C55A U59G showed a yeast fitness of at most 0.5.
With C4U G12A A40U A65C the yeast fitness was at most 0.5.
C4U C31G C34U A43U showed a yeast fitness of 0.786.
For C4U C31U A37U G67A G68A, the yeast fitness was at most 0.5.
Work on C4U C24G U26A U28G yielded a yeast fitness of 0.539.
Variant C4U C29A G52C C55G U59G has a yeast fitness of 0.656.
Variant C4U C29U C31U has a yeast fitness of 0.538.
C4U G10A C11G A20G C27G A65U gave a yeast fitness of at most 0.5.
With C4U G25C the yeast fitness was 0.999.
With C4U C34U A40C G41A C62U A65U the yeast fitness was at most 0.5.
Work on C4U G18A A21C A36U yielded a yeast fitness of at most 0.5.
C4U C24G C49U C60U C61A gave a yeast fitness of 0.58.
With C4U G12A U28A A42C the yeast fitness was 0.515.
C4U G6C U7A gave a yeast fitness of at most 0.5.
With C4U C24U A36C the yeast fitness was at most 0.5.
Variant C4U G17C G18C C22A C60A C66U has a yeast fitness of at most 0.5.
Variant C4U G6A A15U A20C G25C U35A has a yeast fitness of at most 0.5.
In the case of C4U C33A U54C, the yeast fitness is reported as at most 0.5.
For C4U G12A A20G C22U A57G, the yeast fitness was at most 0.5.
For C4U C60G G63C, the yeast fitness was at most 0.5.
For C4U G17A C33G, the yeast fitness was at most 0.5.
C4U G10C gave a yeast fitness of 0.625.
For C4U G6A G44C A69U A70G, the yeast fitness was at most 0.5.
Work on C4U G9A C22A U26A G52C G67A yielded a yeast fitness of at most 0.5.
C4U C31U C61G showed a yeast fitness of 0.58.
C4U C27G A65U A70G gave a yeast fitness of at most 0.5.
C4U C46U A69U gave a yeast fitness of 1.16.
Variant C4U C46U A69C has a yeast fitness of 0.817.
C4U G23C showed a yeast fitness of 0.716.
Work on C4U C66A G68C yielded a yeast fitness of 0.546.
With C4U C29A G52C C55A U59G the yeast fitness was 0.554.
C4U C27U C29G A42C C55G showed a yeast fitness of at most 0.5.
Variant C4U G12C C60G A70C has a yeast fitness of at most 0.5.
In the case of C4U G12C C29U C31U U54G A65U G67A, the yeast fitness is reported as at most 0.5.
Work on C4U C30A C66U yielded a yeast fitness of 0.82.
Work on C4U G12A A40U A69C yielded a yeast fitness of 0.56.
For C4U G10C G48C G63C G67A, the yeast fitness was at most 0.5.
C4U C27A C31U C60G gave a yeast fitness of at most 0.5.
C4U C34G U35A A42U C60U showed a yeast fitness of at most 0.5.
In the case of C4U G9A A15U A20C C27A C61G A65C, the yeast fitness is reported as at most 0.5.
In the case of C4U C34A G44C, the yeast fitness is reported as 0.636.
C4U C27U G39C G52A G56A gave a yeast fitness of 0.614.
For C4U G6C C30G, the yeast fitness was at most 0.5.
For C4U G9A C22G A42U, the yeast fitness was 0.546.
With C4U G23C A40U A42G A45G G51C C61U G63A the yeast fitness was at most 0.5.
C4U G38A gave a yeast fitness of 0.919.
C4U G12A G39C C49A U64G gave a yeast fitness of 0.544.
With C4U C24G U26A U28G G68C the yeast fitness was at most 0.5.
Variant C4U C29U G63A has a yeast fitness of 0.517.
For C4U C27G, the yeast fitness was 0.656.
Variant C4U C27A has a yeast fitness of 0.737.
Variant C4U C27U has a yeast fitness of 1.02.
C4U G12C C49A U64C showed a yeast fitness of at most 0.5.
Work on C4U G10C A36U yielded a yeast fitness of 0.659.
C4U G25A A36C A70G showed a yeast fitness of at most 0.5.
C4U C30U C31G showed a yeast fitness of 0.583.
Variant C4U G10A C11G A20G C27G C29U A65U has a yeast fitness of at most 0.5.
Variant C4U G6A A15U A20C G25C U35A A45U has a yeast fitness of at most 0.5.
Variant C4U C34G G52U has a yeast fitness of 0.62.
For C4U G10C A21G C30A G38C C46U A70C, the yeast fitness was at most 0.5.
Work on C4U G12A A40U yielded a yeast fitness of 0.642.
Work on C4U C27U C31G C55U yielded a yeast fitness of at most 0.5.
With C4U C29G C30U the yeast fitness was at most 0.5.
For C4U C27G A65U, the yeast fitness was at most 0.5.
Work on C4U G25C A45C C46A yielded a yeast fitness of 0.733.
For C4U G25C C34U A65U, the yeast fitness was at most 0.5.
Variant C4U C31U C55G U59A has a yeast fitness of 0.546.
C4U C33G showed a yeast fitness of 0.722.
Work on C4U C33U yielded a yeast fitness of 0.789.
For C4U C31G U47C G48C, the yeast fitness was at most 0.5.
Variant C4U G18C A20C G39A has a yeast fitness of at most 0.5.
With C4U C31U A43U G48A U53A the yeast fitness was at most 0.5.
For C4U G12A C60A, the yeast fitness was at most 0.5.
In the case of C4U G10C C30A G50A, the yeast fitness is reported as at most 0.5.
Work on C4U C30A yielded a yeast fitness of 0.917.
With C4U C31G A40G A45C U53A A70U the yeast fitness was at most 0.5.
With C4U G18A C22U A40C the yeast fitness was at most 0.5.
Work on C4U G25C G68A yielded a yeast fitness of 0.976.
In the case of C4U G9C G18A A21G C24U A37C, the yeast fitness is reported as 0.694.
In the case of C4U C30A G50C G56A C62U G67U, the yeast fitness is reported as at most 0.5.
Variant C4U C27G A45C has a yeast fitness of 0.564.
With C4U G6C C33A A40C G41A U59A U64A C66G the yeast fitness was at most 0.5.
Work on C4U C24U C27G yielded a yeast fitness of at most 0.5.
With C4U G10A C22G the yeast fitness was 0.642.
C4U G6A U8G C31U C49A G67A showed a yeast fitness of at most 0.5.
C4U G12A C46U gave a yeast fitness of 0.728.
C4U C46U C49G U59C showed a yeast fitness of at most 0.5.
C4U C33A A40U gave a yeast fitness of 0.564.
For C4U C30A A43G, the yeast fitness was 0.728.
C4U C49A A57C A69U showed a yeast fitness of at most 0.5.
With C4U G6A A14C A65U the yeast fitness was at most 0.5.
C4U C33U G44A showed a yeast fitness of at most 0.5.
Work on C4U C29A A36C A40U G51A G68C yielded a yeast fitness of at most 0.5.
C4U G9A U54A showed a yeast fitness of at most 0.5.
In the case of C4U C27G C33U A57G, the yeast fitness is reported as at most 0.5.
Variant C4U C31U C60A has a yeast fitness of at most 0.5.
Variant C4U C55U C66A has a yeast fitness of at most 0.5.
In the case of C4U G12C U28G C62G A70U, the yeast fitness is reported as at most 0.5.
Variant C4U G10A C22U G44C has a yeast fitness of at most 0.5.
For C4U C31U A40U A69U, the yeast fitness was 0.625.
With C4U G18A A21C G48C the yeast fitness was at most 0.5.
Variant C4U G23C U47C C49A G68C has a yeast fitness of at most 0.5.
Work on C4U C61U yielded a yeast fitness of 0.977.
Work on C4U G25A A65G yielded a yeast fitness of 0.718.
C4U C55A A65U showed a yeast fitness of at most 0.5.
Work on C4U C66U yielded a yeast fitness of 0.978.
In the case of C4U G6A G25A U53A C66A, the yeast fitness is reported as at most 0.5.
C4U G12A A14G G18A C30G C46U gave a yeast fitness of at most 0.5.
Variant C4U C30A A37U G44C U53A has a yeast fitness of at most 0.5.
For C4U C30A G68A, the yeast fitness was 0.786.
For C4U C27U A57C C61U, the yeast fitness was at most 0.5.
C4U C29A C31G A42C A45U A69U showed a yeast fitness of at most 0.5.
Work on C4U G23A U28C G56C yielded a yeast fitness of at most 0.5.
Variant C4U C46A G67C has a yeast fitness of at most 0.5.
In the case of C4U C61U A70G, the yeast fitness is reported as 0.777.
In the case of C4U G17A C22U G68C, the yeast fitness is reported as at most 0.5.
For C4U C24U C30A, the yeast fitness was 0.597.
In the case of C4U C27G C31G, the yeast fitness is reported as at most 0.5.
With C4U C24G U26A U28G C66A the yeast fitness was at most 0.5.
In the case of C4U C46G C61G A65C, the yeast fitness is reported as 0.588.
C4U G9C A20G A45G C61A G67A gave a yeast fitness of at most 0.5.
C4U G12A A45C C49U showed a yeast fitness of at most 0.5.
C4U C27U A45C G48A G56C showed a yeast fitness of 0.612.
With C4U G12C C30G A36C the yeast fitness was at most 0.5.
With C4U G9A C22G A42U G68C the yeast fitness was at most 0.5.
In the case of C4U G12A C27G C34A C49A G68U, the yeast fitness is reported as at most 0.5.
In the case of C4U G23C A40U A42G A45G G51C C61U, the yeast fitness is reported as at most 0.5.
Variant C4U G18C G50A has a yeast fitness of at most 0.5.
Work on C4U G12C A21C C29G A36G C46U G58A yielded a yeast fitness of at most 0.5.
For C4U C24U A43G C60U C61G, the yeast fitness was at most 0.5.
Work on C4U C33A A40U G68A yielded a yeast fitness of at most 0.5.
C4U G25A U54A showed a yeast fitness of at most 0.5.
C4U G23A A40C U54A U59A showed a yeast fitness of at most 0.5.
C4U C27U U35C C61G showed a yeast fitness of at most 0.5.
Work on C4U C33G A70G yielded a yeast fitness of at most 0.5.
For C4U C55U, the yeast fitness was 0.694.
With C4U C30U A57G G68A the yeast fitness was 0.525.
Variant C4U G12A A42U has a yeast fitness of at most 0.5.
Variant C4U G12C U28G C62G has a yeast fitness of at most 0.5.
C4U G10C G23A U26C U32C A43G U53A showed a yeast fitness of at most 0.5.
Work on C4U C34A A43U U47C C62G C66A yielded a yeast fitness of at most 0.5.
Variant C4U C55U A65G has a yeast fitness of 0.554.
Variant C4U G12A A20G C22U G68C has a yeast fitness of at most 0.5.
In the case of C4U G9A G67A, the yeast fitness is reported as 0.598.
C4U G6C A21C C30G C46G showed a yeast fitness of 0.524.
For C4U C27A A43U G51C, the yeast fitness was at most 0.5.

— the RNAGym collection of RNA variant scans (doi:10.1126/science.aae0568)
